Screening results: PubChem BioAssay, Sanford-Burnham Center for Chemical Genomics
MT1-MMP act inh: inhibitors of human MT1-MMP activation | HT1080 RFP-PRO-GFP cells, GFP/RFP ratio fluorescence, overnight; percent of plate control window, DMSO zero | GFP/RFP ratio change, % at 20 µM | 360,000 compounds, 0.061% hits | AID 651647;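 active = GFP/RFP ratio change of at least 30% with cell ATP level not reduced by more than half and red fluorescence within 50% of control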
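Assay system – RFP-PRO-GFP reporter HT1080 cells · Compound dosing – single dose of 20 µM compound, 1% DMSO final · Incubation – overnight compound exposure at 37 °C · Measure – GFP/RFP fluorescence ratio · Benchmarks – DMSO wells and RFP-L50D-GFP cells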
MLLE-PAM2 inh: blocks PAM2 peptide binding to the PABP1 MLLE domain; GST-MLLE / FITC-PAM2 fluorescence polarization; inhibition, % at 20 µM; 360,000 compounds, 0.36% hits; in the data active = inhibition above about 35%, passing the limit was not always enough
PABP FP inh: blocks human PABP binding to poly(A) RNA | P11940 | fluorescence polarization | inhibition, % at 35 µM | 290,000 compounds, 1% hits | AID 2014;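 also: calls also rest on retests at 20 µM and on dose response follow-up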
eIF4H FP inh: inhibitors of RNA binding by human eIF4H. Q15056. 290,000 compounds, 0.94% hits. AID 2012. eIF4H fluorescence polarization binding assay. inhibition, % at 35 µM;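 also: calls also rest on retests at 20 µM and on dose response follow-up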
SKN-1 block: blocks SKN-1 activity in C. elegans; C. elegans VP596 Pgst-4::GFP/RFP ratio, acrylamide-induced, 24 h; inhibition, % at 21.8 µM; 360,000 compounds, 0.49% hits; AID 624304;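 active = interference check ratio from 0.5 to 1.5 plus GFP to RFP signal ratio inhibition reaching or exceeding a fixed threshold, cut at about 30% in these data, passing the limit was not always enough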
A number is an active result; 0 = inactive; ? = inconclusive; - = no result shown; + = active, no number. An excerpt weighted towards active compounds, which were near 1.7% of everything screened. Unless noted, no rule for the calls is given here.

SMILES | MT1-MMP act inh | MLLE-PAM2 inh | PABP FP inh | eIF4H FP inh | SKN-1 block
CCOC(=O)c1ccc2c(c1)C1C=CCC1C(C(=O)O)N2 (stereo not given) | - | - | 82 | 92 | -
CCOCCCn1c(=N)c(S(=O)(=O)c2ccc(C)cc2)cc2c(=O)n3cc(C)ccc3nc21 | 0 | 40 | 0 | ? | 0
O=C(O)CN1C(=O)/C(=C/c2ccc(SCc3ccccc3)o2)SC1=S | 0 | 0 | + | 59.6 | 0
Cc1ccc(Sc2nnc(Cc3ccccc3)c3ccccc23)cc1 | 0 | 0 | 0 | 0 | 0
CC(=O)Nc1nnc(SCC(=O)NCCOc2ccccc2)s1 | 0 | 0 | 51 | + | 0
COC(=O)c1cn(NC(=O)C2CCCO2)c(=O)c2ccccc12 (stereo not given) | 0 | 0 | 0 | 0 | 0
Nc1c(S(=O)(=O)c2ccccc2)c2nc3ccccc3nc2n1/N=C/c1ccco1 | 0 | 0 | 32 | 0 | 0
CS(=O)(=O)c1ccc(C(=O)NCC(c2ccco2)N2CCCCC2)cc1 (stereo not given) | 0 | 0 | 0 | 83 | 0
O=C(CCN1C(=O)/C(=C/c2ccco2)SC1=S)Nc1ccc(O)cc1C(=O)O | 0 | 0 | 93.8 | 100.6 | 0
O=C(O)Cn1c(O)c(C2=c3ccccc3=NC2=O)sc1=O | 0 | 0 | 0 | 0 | 0
O=C(Cc1ccc2ccccc2c1)Nc1ccccc1Br | 0 | 0 | 0 | 0 | 0
CN(Cc1ccc(Cl)cc1)C(=O)COC(=O)CSc1ccc([N+](=O)[O-])cc1 | 0 | 40.3 | - | - | 0
CN1CCN(CC(=O)Nc2sc3c(c2C(=O)Nc2ccccc2)CCCC3)CC1 | 0 | 0 | 60 | 0 | 0
CCn1c2ccccc2c2cc(NC(=O)c3coc(=O)c(Br)c3)ccc21 | 0 | 0 | 0 | 105 | 0
O=C1OC(c2cccs2)=N/C1=C\c1ccc(-c2ccccc2Cl)o1 | 0 | 0 | 0 | 0 | 0
Cn1c(Cl)nc2ccccc21 | 0 | 0 | 0 | 0 | 0
FC(F)(F)c1ccccc1Cc1c(-c2ccc(Cl)cc2)nc2ccc(Br)cn12 | 0 | 0 | - | - | 0
C=C(C)C(=O)Nc1cccc(C2=NOC3(C2)C[C@H](C(N)=O)N(C(=O)CC#N)C3)c1 (stereo not given in full) | - | - | 0 | 89 | -
CN(CC(=O)Nc1ccccc1Br)C(=O)C(Cc1ccccc1)NC(=O)c1ccccc1 (stereo not given) | 0 | 0 | 0 | 0 | 0
O=C(O)CCN1C(=O)/C(=C\c2ccncc2)SC1=S | 0 | 0 | 0 | 0 | 0
COc1ccc(N2C(=O)CC(Sc3nc(C)cc(C)c3C#N)C2=O)cc1 (stereo not given) | 0 | 0 | 0 | 0 | 0
CCCCC#Cc1ccc2c(c1)COc1c3ccccc3nn1-2 | 0 | 0 | 0 | 0 | 0
Cc1cccn2c(=O)c(C=Nc3ccccc3)c(NCc3ccco3)nc12 | 0 | 0 | 0 | 0 | 41
CC(CNc1ccccc1O)C(=O)O (stereo not given) | 0 | 76 | 0 | 0 | 0
Cn1cccc1CC(=O)NNC(=S)Nc1ccc(Cl)cc1Cl | 0 | 0 | + | 58 | 0
SMILES | MT1-MMP act inh | MLLE-PAM2 inh | PABP FP inh | eIF4H FP inh | SKN-1 block
O=C(NCC1CCCN1S(=O)(=O)c1cccs1)c1ccc(F)cc1 (stereo not given) | 0 | 0 | - | - | 0
CCCC(=O)OCC(=O)Nc1ccc2[nH]c(=O)[nH]c2c1 | 0 | 0 | 0 | 0 | 0
CC(C)=CC(=O)OCC(=O)Nc1cccc([N+](=O)[O-])c1 | 0 | 0 | 0 | 0 | 0
Cc1cc(C(=O)CSc2nnc(-c3ccccc3)n2C)c(C)n1C | 0 | 0 | 0 | 0 | 0
O=C(Nc1ccc([N+](=O)[O-])cc1)c1ccccc1 | 0 | 0 | 0 | 0 | 37
CC(C)(C)NC(=O)Cn1nnc(-c2ccc(OCc3c(F)cccc3Cl)cc2)n1 | 0 | 0 | 0 | 0 | 0
CC(C)(C)c1ccc(NC(=O)Cn2cnc3cc([N+](=O)[O-])ccc3c2=O)cc1 | 0 | 0 | 0 | 0 | 0
Cc1ccc2c(c1C)NC(C(=O)O)C1CC=CC21 (stereo not given) | 0 | 0 | 72.3 | 94.1 | 0
Cc1ccc(S(=O)c2ccc([N+](=O)[O-])c3nonc23)cc1 (stereo not given) | - | 0 | - | - | 0
Nc1cc2nc3ccccc3oc-2cc1=O | 0 | 0 | 78.2 | 0 | 0
C=CCn1c(SCC(=O)c2c(N)n(C)c(=O)n(C)c2=O)nnc1-c1ccoc1C | 0 | 0 | - | - | 35.2
COc1ccc(Cc2nnc(NC(=O)c3cccc(F)c3)s2)cc1OC | 0 | 0 | 0 | 0 | 0
CCn1c(SCC(=O)NC2CC2)nnc1-c1ccc(OC)cc1 | 0 | 0 | 0 | 0 | 0
CN(NC(=O)c1ccco1)c1nc2ccccc2nc1C(F)(F)F | 0 | 0 | 57 | + | 0
COc1ccc(-n2c(=S)[nH]c3cc(C(=O)NCc4cccnc4)ccc3c2=O)cc1 | 0 | 0 | 0 | 0 | 0
Cc1nc2ccccn2c1/C(O)=C1\C(=O)C(=O)N(CCN2CCOCC2)C1c1ccncc1 (stereo not given) | 0 | 0 | 0 | 0 | 0
Cc1cc(C)c(NC(=O)CN(C)C(=O)CNC(=O)c2cccs2)c(C)c1 | 0 | 0 | - | - | 0
